ABCG2 block: blocks JC-1 efflux by human ABCG2 transporter; Q9UNQ0; IgMXP3 cells, flow cytometry; inhibition, % at 6.6 µM; 190,000 tested, 0.1% active; AID 1325;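 active = inhibition above 80%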
Target sequence (Q9UNQ0 whole entry, looked up): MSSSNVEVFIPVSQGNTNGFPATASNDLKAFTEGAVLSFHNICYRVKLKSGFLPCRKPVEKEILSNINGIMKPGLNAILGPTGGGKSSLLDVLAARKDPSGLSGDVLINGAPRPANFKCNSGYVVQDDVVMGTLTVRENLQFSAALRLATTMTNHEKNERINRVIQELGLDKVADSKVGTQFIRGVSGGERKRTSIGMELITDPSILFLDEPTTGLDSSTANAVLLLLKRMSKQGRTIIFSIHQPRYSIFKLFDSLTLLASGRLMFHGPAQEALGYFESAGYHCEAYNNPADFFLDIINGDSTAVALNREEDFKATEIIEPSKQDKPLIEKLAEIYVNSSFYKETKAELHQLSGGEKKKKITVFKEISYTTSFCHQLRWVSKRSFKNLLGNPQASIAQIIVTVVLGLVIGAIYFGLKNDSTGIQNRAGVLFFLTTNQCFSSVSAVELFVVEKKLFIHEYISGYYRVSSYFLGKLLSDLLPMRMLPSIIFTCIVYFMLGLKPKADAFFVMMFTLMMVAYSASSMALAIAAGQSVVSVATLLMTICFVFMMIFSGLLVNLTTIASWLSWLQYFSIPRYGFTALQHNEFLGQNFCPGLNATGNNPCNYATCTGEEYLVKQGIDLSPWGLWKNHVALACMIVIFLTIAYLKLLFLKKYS
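Read-out basis: Efflux inhibition in percent versus controls | Test system: ABCG2 IgMXP3 and barcoded ABCB1 CCRF-Adr cell mix | Quantity: 3 million cells/mL in well | Schedule: 10 min at 25 °C | Control set: Nicardipine as high control, DMSO as low control | Reagent: JC-1 as fluorescent efflux pump substrate | Signal: Flow cytometry of retained JC-1 fluorescence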
ABCB1 block: inhibitors of human ABCB1 transporter, ABCG2 counter-screen; 190,000 tested, 0.067% active; P08183; CCRF-Adr cells, JC-1 efflux, flow cytometry; AID 1326; inhibition, % at 6.6 µM; in the data active = inhibition above about 40%;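 note: higher value means more JC-1 retained so stronger ABCB1 efflux block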
RGS16-Gao HTS: RGS16-Galphao interaction regulator (human); O15492+P09471; bead-based flow cytometry RGS16-Galphao binding, fluorescence; actives lie on both sides; binding response (% of control), % at 10 µM; 220,000 tested, 0.38% active; AID 1441;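 note: Galphao activated by GDP with aluminum fluoride before binding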
RGS7-Gao reg: regulators of human RGS7-Galphao interaction | P09471 | Multiplexed bead flow cytometry, RGS7-Galphao binding; actives lie on both sides | binding response (% of control), % at 10 µM | 220,000 tested, 0.35% active | AID 1439; in the data active = binding response below about 49% or above about 150%; inconclusive = no clear call, values can overlap the other calls; inactive = in between;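 note: fluorescent Galphao held in activated GDP-AlF4 state binding bead-coupled RGS7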
RGS4-Gao reg: modulates binding of RGS4 to human Galphao; binding response (% of control), % at 10 µM; 220,000 tested, 0.33% active; Multiplexed bead flow cytometry; actives lie on both sides; P09471; AID 1415; in the data active = binding response below about 49% or above about 150%; inactive = in between;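 note: fluorescent Galphao activated with aluminum fluoride binding bead-coupled RGS4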
RGS8-Gao reg: human RGS8-Galphao interaction regulation | P09471 | multiplexed bead flow cytometry, RGS8-Galphao binding; actives lie on both sides | response (percent of control binding), % at 10 µM | 220,000 tested, 0.34% active; in the data active = response below about 60% or above about 140%; inactive = in between;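 note: Galphao activated as the GDP aluminium fluoride complex binding bead-coupled RGS8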
ABCB1 confirm: inhibits human ABCB1 efflux, confirmed at single point. shares compounds with ABCG2 block. CCRF-Adr cells, JC-1 efflux, flow cytometry. 270 tested, 7% active. inhibition, % at 6.6 µM;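 active = inhibition of pump activity above 50%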
ABCG2 single pt: inhibits human ABCG2 efflux, confirmed at single point. shares compounds with ABCG2 block. 270 tested, 6% active. IgMXP3 cells, JC-1 efflux, flow cytometry. inhibition, % at 6.6 µM. AID 1453;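 active = inhibition above 50%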
IgMXP3 autofluor: counter-screen for ABCG2 inhibitors: compound fluorescence in IgMXP3 cells | shares compounds with ABCG2 block | compound autofluorescence 488/530 nm, flow; active compounds read high | fluorescence at 6.6 µM | 270 tested, 30% active | AID 1480;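 active = fluorescence in ABCG2-expressing cells above the plate's control-well mean plus 3 SD, cut at about 15 in these data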
CCRF autofluor: counter-screen for ABCB1 inhibitors: compound fluorescence in CCRF-Adr cells; 270 tested, 30% active; fluorescence at 6.6 µM; AID 1483; compound autofluorescence 488/530 nm, flow cytometry; active compounds read high; shares compounds with ABCG2 block;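 active = fluorescence beyond the plate control mean plus 3 SD, with a fluorescence-to-maximum score over 2, cut at about 25 in these data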
RGS4-Gao HTS: regulators of human RGS4-Galphao interaction. shares compounds with RGS16-Gao HTS. multiplexed bead flow cytometry, RGS–Galpha-o binding. RGS4–Galpha-o binding response, % at 10 µM. 1,600 tested, 99% active. AID 1504;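 note: fluorescently labeled Galpha-o bound to GDP with aluminium fluoride binding biotinylated RGS beads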
Avidin counter: interferes with biotinylated probe binding to avidin beads | shares compounds with RGS16-Gao HTS | streptavidin beads, fluorescein-biotin binding, flow cytometry | inhibition, % at 10 µM | 1,700 tested, under 10 active | AID 1783;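 active = inhibition above 50%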;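 note: median green fluorescence of gated singlet beads compared with DMSO control wells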
RGS8-Gao confirm: RGS8-Galphao interaction regulation, single point confirmation; shares compounds with RGS16-Gao HTS; bead-based flow cytometry RGS8-Galphao binding, fluorescence; actives lie on both sides; binding response (% of control), % at 10 µM; 1,700 tested, 3% active; AID 1836; in the data active = binding response below about 72% or above about 130%; inactive = in between;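 note: Galphao activated as GDP AlF4 complex before binding bead RGS8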
RGS7-Gao single: confirmation of regulators of human RGS7-Galphao interaction | shares compounds with RGS16-Gao HTS | bead-based flow cytometry RGS7-Galphao binding; actives lie on both sides | response (percent of control binding), % at 10 µM | 1,700 tested, 7.8% active; in the data active = response below about 75% or above about 130%; inactive = in between;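 note: fluorescent Galphao activated with GDP and aluminum fluoride binding bead-coupled RGS7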
RGS16-Gao single: confirmation of regulators of human RGS16-Galphao interaction. shares compounds with RGS16-Gao HTS. bead-based flow cytometry, RGS16-Galphao binding; actives lie on both sides. response (% of control binding), % at 10 µM. 1,700 tested, 4% active; in the data active = response below about 74% or above about 130%; inactive = in between;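 note: Galphao activated as the GDP aluminium fluoride complex binding bead-coupled RGS16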
RGS4-Gao confirm: confirmation of regulators of human RGS4-Galphao interaction | shares compounds with RGS16-Gao HTS | RGS4-Galphao binding, multiplexed bead flow cytometry; actives lie on both sides | binding response (% of control), % at 10 µM | 1,700 tested, 4% active; in the data active = binding response below about 74% or above about 130%; inactive = in between
RGS19-Gao single: confirmation of regulators of human RGS19-Galphao interaction; shares compounds with RGS16-Gao HTS; bead-based flow cytometry RGS19-Galphao binding; actives lie on both sides; response (percent of control binding), % at 10 µM; 1,700 tested, 5% active; AID 1841; in the data active = response below about 50% or above about 160%; inactive = in between
Large screens that a line does not name were inactive (follow-up assays come after a bar, where shown); ! = not confirmed by another sample; [ ] = remark or other dose. Compounds with a hit are over-represented: about 0.9% of the library has one in this group of screens. Unless noted, the rule behind the calls is not given here.

COCCOC(=O)c1c(C)oc2ccc(OC(=O)N(C)C)cc12	none
c1ccc2c(c1)[nH]c1cnccc12	none
CCOP(=S)(OCC)c1ccc(N(C)C)cc1	RGS8-Gao reg 149[activator] | RGS4-Gao HTS 123 | Avidin counter inactive | RGS8-Gao confirm inactive | RGS7-Gao single inactive | RGS16-Gao single inactive | RGS4-Gao confirm inactive | RGS19-Gao single inactive
O=C1NC(c2cccnc2)Nc2sc3c(c21)CCCC3 (centres undefined)	RGS16-Gao HTS 22.7 | RGS4-Gao HTS 85.9 | Avidin counter inactive | RGS8-Gao confirm inactive | RGS7-Gao single inactive | RGS16-Gao single inactive | RGS4-Gao confirm inactive | RGS19-Gao single inactive
CC(C)N1CC=C(c2c[nH]c3ccccc23)CC1	none
Cc1cccc(N2C(=O)NC(=O)/C(=C\c3ccc4c(c3)CCCN4Cc3ccccc3)C2=O)c1	ABCB1 block 50 | ABCB1 confirm inactive | ABCG2 single pt inactive | IgMXP3 autofluor 14 | CCRF autofluor 59
Cc1cc(Cl)nc(N)n1	RGS8-Gao reg 146.2[activator] | RGS4-Gao HTS 114.2 | Avidin counter inactive | RGS8-Gao confirm inactive | RGS7-Gao single inactive | RGS16-Gao single inactive | RGS4-Gao confirm inactive | RGS19-Gao single inactive
CC1=NN(c2ccccc2)C(=O)C1/C=C1/C(=O)NC(=O)N(c2cccc(C)c2)C1=O (centres undefined)	none
O=c1[nH]c(O)c(N=Nc2ccc(S(=O)(=O)N3CCOCC3)cc2)c(=O)[nH]1	none
O=c1[nH]c(=S)n(CCC2=CCCCC2)c(O)c1/C=N/N1CCOCC1	RGS7-Gao reg inconclusive (no result: ABCG2 block, ABCB1 block)
CCN1CCN(c2cc(N3CCCC3)c(F)cc2[N+](=O)[O-])CC1	RGS16-Gao HTS 183.9[activator] | RGS4-Gao HTS 107.6 | Avidin counter inactive | RGS8-Gao confirm inactive | RGS7-Gao single 61.7 | RGS16-Gao single inactive | RGS4-Gao confirm inactive | RGS19-Gao single inactive
CCn1cc(/C=c2/sc3n(c2=O)C2c4ccccc4OC(C)(N=3)C2C(=O)OC)c(C)n1 (centres undefined)	ABCB1 block 53 | ABCB1 confirm inactive | ABCG2 single pt inactive | IgMXP3 autofluor 18 | CCRF autofluor inactive
CN(C)C(=O)Nc1cccc(OC(=O)N(C)C)c1	RGS7-Gao reg 281.3[activator] | RGS4-Gao HTS 126.2 | Avidin counter inactive | RGS8-Gao confirm inactive | RGS7-Gao single inactive | RGS16-Gao single inactive | RGS4-Gao confirm inactive | RGS19-Gao single inactive
Cc1c2ccncc2c(C)c2c1[nH]c1ccccc12	RGS4-Gao reg 154[activator] | Avidin counter inactive | RGS8-Gao confirm inactive | RGS7-Gao single inactive | RGS16-Gao single inactive | RGS4-Gao confirm inactive | RGS19-Gao single inactive
COC(=O)c1ccc(CN2CCN(Cc3ccccc3)CC2)cc1	none
Cc1ccccc1-n1c(O)c(/C=N/N2CCOCC2)c(=O)[nH]c1=S	RGS4-Gao reg 150[activator] | Avidin counter inactive | RGS8-Gao confirm inactive | RGS7-Gao single inactive | RGS16-Gao single inactive | RGS4-Gao confirm inactive | RGS19-Gao single inactive
CC(=NCCN1CCOCC1)c1c(O)n(-c2ccccc2C)c(=O)[nH]c1=O	RGS16-Gao HTS 3.0, RGS7-Gao reg 9.2, RGS4-Gao reg -2.9, RGS8-Gao reg 28
CC(Oc1ccc(-c2ccccc2)cc1)C(=O)O (centres undefined)	none
O=c1[nH]c(=S)[nH]c(O)c1N=Nc1ccc(S(=O)(=O)N2CCOCC2)cc1	RGS16-Gao HTS -19.4, RGS7-Gao reg inconclusive, RGS4-Gao reg -35.5, RGS8-Gao reg 0.7 (no result: ABCG2 block, ABCB1 block) | Avidin counter inactive | RGS8-Gao confirm inactive | RGS7-Gao single inactive | RGS16-Gao single inactive | RGS4-Gao confirm inactive | RGS19-Gao single inactive
CC(C)(C)NC(=O)NC(=O)CN1CC=C(c2ccccc2)CC1	RGS7-Gao reg inconclusive
N#CC(C#N)=Cc1ccc(N2CCCC2)cc1	RGS7-Gao reg 667.6[activator], RGS4-Gao reg 184.0[activator] | Avidin counter inactive | RGS8-Gao confirm inactive | RGS7-Gao single inactive | RGS16-Gao single inactive | RGS4-Gao confirm inactive | RGS19-Gao single inactive
CCN(CC)CCCOC(=O)C(OC(C)C)(c1ccccc1)c1ccccc1	none
CN1C(=O)N(C)C(=O)C(CCc2ccncc2)(Cc2ccc3c(c2)OCO3)C1=O	none
Cc1c(N=Nc2c(O)n(C)c(=O)n(C)c2=O)c(=O)n(-c2ccccc2)n1C	RGS8-Gao reg 58 | RGS4-Gao HTS 65 | Avidin counter inactive | RGS8-Gao confirm inactive | RGS7-Gao single inactive | RGS16-Gao single inactive | RGS4-Gao confirm inactive | RGS19-Gao single inactive

High-throughput results as filed in PubChem.
